Reference: ChEMBL document CHEMBL1148734, “Structure-activity relationships of phenyl-furanyl-rhodanines as inhibitors of RNA polymerase with antibacterial activity on biofilms” (J Med Chem, 2007)
In brackets after ≈: the same amount, converted by molar mass. Activity calls are given as the source filed them. The rule behind the calls is not given here.

Columns and labels:
Escherichia coli [1] = experiment: Antibacterial activity against Escherichia coli tolC CGSC 5633; format: functional
CHO = experiment: Cytotoxicity against CHO cells; format: cell-based, Cricetulus griseus; conditions: chinese hamster
Outline: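 CHO cells grown in RPMI with 5% fetal calf serum, then exposed to compounds 24 h at 37 °C without serum. MTT added at 300 µg/mL final, 3 h at 37 °C dark; acidified isopropanol added, 1 h at room temperature; OD at 595 nm.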

Escherichia coli [2] = experiment: Inhibition of RNA polymerase sigma-70 transcription in Escherichia coli at 10 uM; format: functional
[3] = tested on: Staphylococcus epidermidis; experiment: Antibacterial activity against Staphylococcus epidermidis CIP 105777; format: functional
Staphylococcus aureus [4] = experiment: Antibacterial activity against multidrug resistant Staphylococcus aureus 49589; format: functional
Outline: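 Broth microdilution MIC following CLSI. Compounds were predissolved in DMSO and tested as serial 2-fold dilutions at final 100 to 0.4 µg/mL. Inoculum was 5 × 10⁵ CFU/mL, and plates were read after 18 h at 37 °C.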

Staphylococcus aureus [5] = experiment: Antibacterial activity against Staphylococcus aureus CIP 76.25; format: functional
[6] = tested on: Staphylococcus epidermidis; experiment: Antibacterial activity against Staphylococcus epidermidis RP62A; format: functional
Bacillus anthracis = experiment: Antibacterial activity against Bacillus anthracis 9131; format: functional
Clostridioides difficile = experiment: Antibacterial activity against Clostridium difficile DSM 1296; format: functional
Streptococcus pneumoniae = experiment: Antibacterial activity against Streptococcus pneumoniae CIP 103566; format: functional

Compound | MIC (Escherichia coli [1]) [mg/L] | Activity (CHO) | inhibition at 10 µM (Escherichia coli [2]) [%] | MIC [3] [mg/L] | Activity (Staphylococcus aureus [4]) | other results
C=CCN1C(=O)/C(=C/c2ccc(-c3ccccc3C(=O)O)o2)SC1=S | ≥ 100 | >= 100 ug ml-1 | 72 | ≥ 100 | – | –
C=CCN1C(=O)/C(=C/c2ccc(-c3ccc(S(=O)(=O)O)cc3)o2)SC1=S | ≥ 100 | >= 100 ug ml-1 | 9 | ≥ 100 | – | –
CC1(C)S[C@@H]2[C@H](NC(=O)Cc3ccccc3)C(=O)N2[C@H]1C(=O)O | – | – | – | – | inactive | –
NCC[C@H](O)C(=O)N[C@@H]1C[C@H](N)[C@@H](O[C@H]2O[C@H](CN)[C@@H](O)[C@H](O)[C@H]2O)[C@H](O)[C@H]1O[C@H]1O[C@H](CO)[C@@H](O)[C@H](N)[C@H]1O | – | – | – | – | inactive | –
C=CCN1C(=O)/C(=C/c2ccc(-c3ccc(C(N)=O)cc3)o2)SC1=S | 1.56 (≈ 4.21 µM) | >= 100 ug ml-1 | 102 | ≥ 100 | – | MIC (Staphylococcus aureus [4]): ≥ 100 mg/L; MIC (Staphylococcus aureus [5]): ≥ 100 mg/L; MIC [6]: ≥ 100 mg/L; MIC (Bacillus anthracis): 12.5 mg/L (≈ 33.7 µM); MIC (Clostridioides difficile): ≥ 100 mg/L; MIC (Streptococcus pneumoniae): ≥ 100 mg/L
C#CCN1C(=O)S/C(=C\c2ccc(-c3ccc(C(=O)O)cc3)o2)C1=O | > 100 | >= 100 ug ml-1 | 100 | > 100 | – | –
CO[C@H]1/C=C/O[C@@]2(C)Oc3c(C)c(O)c4c(O)c(c(/C=N/N5CCN(C)CC5)c(O)c4c3C2=O)NC(=O)/C(C)=C\C=C\[C@H](C)[C@H](O)[C@@H](C)[C@@H](O)[C@@H](C)[C@H](OC(C)=O)[C@@H]1C | – | – | – | – | inactive | –
O=C1NC(=S)S/C1=C\c1ccc(-c2ccc(C(=O)O)cc2)o1 | ≥ 100 | >= 100 ug ml-1 | 82 | ≥ 100 | – | –
NC[C@H]1O[C@H](O[C@H]2[C@H](O)[C@@H](O[C@H]3O[C@H](CO)[C@@H](O)[C@H](N)[C@H]3O)[C@H](N)C[C@@H]2N)[C@H](N)C[C@@H]1O | – | – | – | – | inactive | –
C=CCN1C(=O)/C(=C/c2ccc(-c3cccc(N)c3)o2)SC1=S | ≥ 100 | >= 100 ug ml-1 | 11 | ≥ 100 | – | –
CC(=O)O[C@H]1C[C@@]2(C)[C@@H](C[C@@H](O)[C@H]3[C@@]4(C)CC[C@@H](O)[C@@H](C)[C@@H]4CC[C@@]32C)/C1=C(\CCC=C(C)C)C(=O)O | – | – | – | – | Active | –
C=CCN1C(=O)/C(=C/c2ccc(-c3cc(N)cc(C(=O)O)c3)o2)SC1=S | ≥ 100 | >= 100 ug ml-1 | 71 | ≥ 100 | – | –
CC1(C)S[C@@H]2[C@H](NC(=O)[C@H](N)c3ccc(O)cc3)C(=O)N2[C@H]1C(=O)O | – | – | – | – | inactive | –
CCn1cc(C(=O)O)c(=O)c2cc(F)c(N3CCNCC3)cc21 | – | – | – | – | inactive | –
CN(C)[C@@H]1C(O)=C(C(N)=O)C(=O)[C@@]2(O)C(O)=C3C(=O)c4c(O)cccc4[C@@](C)(O)[C@H]3C[C@@H]12 | – | – | – | – | inactive | –
CN[C@H](CC(C)C)C(=O)N[C@H]1C(=O)N[C@@H](CC(N)=O)C(=O)N[C@H]2C(=O)N[C@H]3C(=O)N[C@H](C(=O)N[C@H](C(=O)O)c4cc(O)cc(O)c4-c4cc3ccc4O)[C@H](O)c3ccc(c(Cl)c3)Oc3cc2cc(c3O[C@@H]2O[C@H](CO)[C@@H](O)[C@H](O)[C@H]2O[C@H]2C[C@](C)(N)[C@H](O)[C@H](C)O2)Oc2ccc(cc2Cl)[C@H]1O | – | – | – | – | Active | –
CC[C@H]1OC(=O)[C@H](C)[C@@H](O[C@H]2C[C@@](C)(OC)[C@@H](O)[C@H](C)O2)[C@H](C)[C@@H](O[C@@H]2O[C@H](C)C[C@H](N(C)C)[C@H]2O)[C@](C)(O)C[C@@H](C)C(=O)[C@H](C)[C@@H](O)[C@]1(C)O | – | – | – | – | inactive | –
CC(=O)/N=C1\NC(=O)/C(=C/c2ccc(-c3ccc(C(=O)O)cc3)o2)S1 | ≥ 100 | >= 100 ug ml-1 | 98 | ≥ 100 | – | –
O=C(O)CN1C(=O)/C(=C/c2ccc(-c3cccc(C(=O)O)c3)o2)SC1=S | ≥ 100 | >= 100 ug ml-1 | 17 | ≥ 100 | – | –
GENTAMICIN | – | – | – | – | inactive | –

Compound | MIC (Escherichia coli [1]) [mg/L] | Activity (CHO) | inhibition at 10 µM (Escherichia coli [2]) [%] | MIC [3] [mg/L] | Activity (Staphylococcus aureus [4]) | other results
CCN1CCN(C(=O)N[C@@H](C(=O)N[C@@H]2C(=O)N3[C@@H]2SC(C)(C)[C@@H]3C(=O)O)c2ccccc2)C(=O)C1=O | – | – | – | – | inactive | –
C=CCN1C(=O)/C(=C/c2ccc(-c3cccc(C(F)(F)F)c3)o2)SC1=S | ≥ 100 | >= 100 ug ml-1 | – | ≥ 100 | – | –
C=CCN1C(=O)/C(=C/c2ccc(-c3ccc(OP(=O)(O)O)cc3)o2)SC1=S | ≥ 100 | 50 µg/mL | – | ≥ 100 | – | –
O=C(O)c1ccc(-c2ccc(/C=C3\Sc4ccccc4C3=O)o2)cc1 | > 100 | >= 100 ug ml-1 | 30 | > 100 | – | –
COCCN1C(=O)N/C(=C\c2ccc(-c3cccc(C(=O)O)c3)o2)C1=O | ≥ 100 | >= 100 ug ml-1 | 85 | ≥ 100 | – | –
CCC[C@@H]1C[C@@H](C(=O)N[C@@H]([C@H]2O[C@H](SC)[C@H](O)[C@@H](O)[C@H]2O)[C@H](C)Cl)N(C)C1 | – | – | – | – | inactive | –
C=CCN1C(=O)/C(=C/c2ccc(-c3ccc([N+](=O)[O-])cc3)o2)SC1=S | ≥ 100 | >= 100 ug ml-1 | 3 | ≥ 100 | – | –
C=CCN1C(=O)/C(=C/c2ccc(-c3ccc4c(c3)C(=O)OC4)o2)SC1=S | ≥ 100 | 50 µg/mL | 5 | ≥ 100 | – | –
O=C1NC(=O)/C(=C/c2ccc(-c3ccc(C(=O)O)cc3)o2)N1 | ≥ 100 | >= 100 ug ml-1 | 55 | ≥ 100 | – | –
CC1COc2c(N3CCN(C)CC3)c(F)cc3c(=O)c(C(=O)O)cn1c23 (centres undefined) | – | – | – | – | inactive | –
C=CCN1C(=O)/C(=C/c2ccc(Cc3ccc(C(=O)O)cc3)o2)SC1=S | ≥ 100 | >= 100 ug ml-1 | 63 | ≥ 100 | – | –
Cc1nnc(SCC2=C(C(=O)O)N3C(=O)[C@@H](NC(=O)Cn4cnnn4)[C@H]3SC2)s1 | – | – | – | – | inactive | –
C[C@@H]1O[C@@H]1P(=O)(O)O | – | – | – | – | Active | –
CN1C(=O)/C(=C/c2ccc(-c3cccc(C(=O)O)c3)o2)SC1=S | > 100 | >= 100 ug ml-1 | 89 | > 100 | – | –
C=CCN1C(=O)/C(=C/c2ccc(-c3cccc(Cl)c3)o2)SC1=S | 12.5 (≈ 34.5 µM) | >= 100 ug ml-1 | 76 | ≥ 100 | – | –
C=CCN1C(=O)/C(=C/c2ccc(-c3ccc(C(=O)OC)cc3)o2)SC1=S | ≥ 100 | >= 100 ug ml-1 | 10 | ≥ 100 | – | –
Cc1onc(-c2ccccc2)c1C(=O)N[C@@H]1C(=O)N2[C@@H]1SC(C)(C)[C@@H]2C(=O)O | – | – | – | – | inactive | –
C=CCN1C(=O)S/C(=C\c2ccc(-c3ccc(C(=O)O)cc3)o2)C1=O | ≥ 100 | >= 100 ug ml-1 | 75 | ≥ 100 | – | –
O=C(O)c1cccc(-c2ccc(C=C3C(=O)c4ccccc4C3=O)o2)c1 | 50 (≈ 145 µM) | 50 µg/mL | 72 | 50 (≈ 145 µM) | – | –
